Laboratory results: ChEMBL document CHEMBL1138684, “Determinants of retinoid X receptor transcriptional antagonism” (J Med Chem, 2004)
pIC50: −log10 of the molar value.

What was measured:
[1] = biological target: T1, Retinoic acid receptor alpha (Homo sapiens) (UniProt P10276); assay: Antagonism of retinoic acid receptor alpha activity induced by retinoic acid at 10e-7 M; format: functional
T1 sequence (whole entry): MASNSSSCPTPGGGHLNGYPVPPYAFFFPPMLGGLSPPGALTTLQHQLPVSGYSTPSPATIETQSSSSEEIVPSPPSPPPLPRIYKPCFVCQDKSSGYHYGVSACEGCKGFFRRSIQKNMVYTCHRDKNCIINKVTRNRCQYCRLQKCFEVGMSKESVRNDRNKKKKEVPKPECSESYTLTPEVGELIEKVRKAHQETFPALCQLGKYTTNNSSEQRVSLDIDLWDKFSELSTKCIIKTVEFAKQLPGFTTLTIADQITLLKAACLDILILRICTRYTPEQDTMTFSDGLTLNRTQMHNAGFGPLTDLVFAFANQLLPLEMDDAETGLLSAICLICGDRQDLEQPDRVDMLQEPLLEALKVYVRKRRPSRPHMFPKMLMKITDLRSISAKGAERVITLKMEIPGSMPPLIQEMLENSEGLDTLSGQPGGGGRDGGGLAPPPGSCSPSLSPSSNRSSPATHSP
Procedure, shortened: (§1)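 CV-1 cells kept in DMEM with 10% FCS and seeded 16-24 h before calcium precipitation cotransfection: RARα, β or γ vector (100 µg) with (TREpal)2-tk-CAT or CRBP-I-tk-CAT reporter (200 µg), plus β-gal vector. At 20 h, medium switched to 5% charcoal-stripped FCS. Cells got 1 × 10^-7 M trans-RA ± test agent for 24 h. CAT normalized to β-gal, as % of trans-RA alone.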

[2] = biological target: T2, Retinoic acid receptor gamma (Homo sapiens) (UniProt P13631); assay: Antagonism of retinoic acid receptor gamma activity induced by retinoic acid at 10e-7 M; format: functional; procedure, shortened: as §1
T2 sequence (whole entry): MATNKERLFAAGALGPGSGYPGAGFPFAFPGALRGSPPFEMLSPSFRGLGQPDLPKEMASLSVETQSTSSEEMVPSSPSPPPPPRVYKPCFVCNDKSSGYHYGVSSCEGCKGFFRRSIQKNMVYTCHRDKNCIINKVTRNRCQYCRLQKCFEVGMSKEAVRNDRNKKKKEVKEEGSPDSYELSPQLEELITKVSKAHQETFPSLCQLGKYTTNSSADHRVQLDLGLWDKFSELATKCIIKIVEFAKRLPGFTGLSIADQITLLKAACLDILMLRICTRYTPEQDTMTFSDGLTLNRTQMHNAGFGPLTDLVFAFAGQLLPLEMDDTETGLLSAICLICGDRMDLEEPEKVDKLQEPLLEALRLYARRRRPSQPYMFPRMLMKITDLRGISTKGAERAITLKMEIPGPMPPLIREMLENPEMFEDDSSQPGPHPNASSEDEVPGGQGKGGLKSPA

[3] = biological target: T3, Retinoic acid receptor beta (Homo sapiens) (UniProt P10826); assay: Antagonism of retinoic acid receptor beta activity induced by retinoic acid at 10e-5 M; format: functional; procedure, shortened: as §1
T3 sequence (whole entry): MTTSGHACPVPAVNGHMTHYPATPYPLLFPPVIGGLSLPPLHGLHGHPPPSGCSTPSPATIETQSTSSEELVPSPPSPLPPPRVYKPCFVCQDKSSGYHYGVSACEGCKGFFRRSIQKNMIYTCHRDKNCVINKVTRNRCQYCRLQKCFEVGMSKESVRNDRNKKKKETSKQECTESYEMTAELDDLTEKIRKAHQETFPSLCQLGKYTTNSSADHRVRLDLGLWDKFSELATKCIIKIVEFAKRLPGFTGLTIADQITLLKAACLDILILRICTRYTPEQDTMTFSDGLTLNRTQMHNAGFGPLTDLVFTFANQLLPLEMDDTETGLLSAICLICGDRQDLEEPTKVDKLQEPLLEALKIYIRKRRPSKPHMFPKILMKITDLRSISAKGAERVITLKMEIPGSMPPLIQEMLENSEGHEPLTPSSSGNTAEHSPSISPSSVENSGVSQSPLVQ

[4] = biological target: T4, Retinoic acid receptor RXR-alpha (Homo sapiens) (UniProt P19793); assay: Antagonism of retinoid X receptor alpha activity induced by retinoic acid […] at 10e-7 M; format: functional
T4 sequence (whole entry): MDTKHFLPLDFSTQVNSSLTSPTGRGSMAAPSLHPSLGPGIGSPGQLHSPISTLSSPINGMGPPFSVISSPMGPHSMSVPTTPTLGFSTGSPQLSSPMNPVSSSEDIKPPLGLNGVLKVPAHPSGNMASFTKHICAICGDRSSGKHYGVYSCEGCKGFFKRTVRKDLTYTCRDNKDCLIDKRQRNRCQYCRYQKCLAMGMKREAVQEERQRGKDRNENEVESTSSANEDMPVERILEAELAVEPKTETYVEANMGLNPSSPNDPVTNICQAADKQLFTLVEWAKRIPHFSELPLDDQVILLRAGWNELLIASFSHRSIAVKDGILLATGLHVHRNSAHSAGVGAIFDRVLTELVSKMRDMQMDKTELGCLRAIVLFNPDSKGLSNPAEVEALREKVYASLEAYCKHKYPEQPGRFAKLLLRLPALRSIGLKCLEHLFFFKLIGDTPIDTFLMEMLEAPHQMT
Procedure, shortened: (§2)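 CV-1 cells in DMEM/10% FCS, cotransfected by calcium precipitation with RXRα vector (20 µg), CRBP-II-tk-CAT reporter (200 µg) and β-gal vector. At 20 h, medium changed to 5% charcoal-stripped FCS. Cells treated 24 h with 1 × 10^-7 M 9-cis-RA ± test agent. CAT activity normalized to β-gal, expressed relative to 9-cis-RA alone as 100%.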

[5] = biological target: T2, Retinoic acid receptor gamma (Homo sapiens); assay: Antagonism of retinoic acid receptor gamma activity induced by retinoic acid at 10e-6 M; format: functional; procedure, shortened: as §1
[6] = biological target: T4, Retinoic acid receptor RXR-alpha (Homo sapiens); assay: Antagonism of retinoid X receptor alpha activity induced by retinoic acid […] at 10e-6 M; format: functional; procedure, shortened: as §2
[7] = biological target: T1, Retinoic acid receptor alpha (Homo sapiens); assay: Antagonism of retinoic acid receptor alpha activity induced by retinoic acid at 10e-6 M; format: functional; procedure, shortened: as §1
[8] = biological target: T3, Retinoic acid receptor beta (Homo sapiens); assay: Antagonism of retinoic acid receptor beta activity induced by retinoic acid at 10e-7 M; format: functional; procedure, shortened: as §1
[9] = biological target: T3, Retinoic acid receptor beta (Homo sapiens); assay: Antagonism of retinoic acid receptor beta activity induced by retinoic acid at 10e-6 M; format: functional; procedure, shortened: as §1
[10] = biological target: T4, Retinoic acid receptor RXR-alpha (Homo sapiens); assay: Antagonism of retinoid X receptor alpha activity induced by retinoic acid […] at 10e-5 M; format: functional; procedure, shortened: as §2
[11] = biological target: T1, Retinoic acid receptor alpha (Homo sapiens); assay: Antagonism of retinoic acid receptor alpha activity induced by retinoic acid at 10e-5 M; format: functional; procedure, shortened: as §1
[12] = biological target: T2, Retinoic acid receptor gamma (Homo sapiens); assay: Antagonism of retinoic acid receptor gamma activity induced by retinoic acid at 10e-5 M; format: functional; procedure, shortened: as §1
[13] = biological target: T5, Retinoic acid receptor RXR-alpha (Homo sapiens, UniProt P19793); assay: Inhibition of [3H]9-cis-retinoic acid binding to human retinoid X receptor alpha ligand-binding domain expressed in Escherichia coli
T5 sequence (P19793 whole entry): T4 sequence (whole entry)

Work on `CCCCc1cc2c(cc1C(=C1CC1)c1ccc(C(=O)O)cc1)C(C)(C)CCC2(C)C` yielded a Relative activation [1] of 82%, a Relative activation [2] of 95% and a Relative activation [3] of 65%. It also gave a Relative activation [4] of 115%, a Relative activation [5] of 99% and a Relative activation [6] of 88%. For the same molecule, the Relative activation [7] was 45%, the Relative activation [8] was 98% and the Relative activation [9] was 88%. For the same molecule, the Relative activation [10] was 48%, the Relative activation [11] was 22% and the Relative activation [12] was 91%. The pIC50 [13] was 6.30.

Work on `CCCOc1cc2c(cc1C(=C1CC1)c1ccc(C(=O)O)cn1)C(C)(C)CCC2(C)C` yielded a pIC50 [13] of 8.22.

`C=C(c1ccc(C(=O)O)cc1)c1cc2c(cc1CCCC)C(C)(C)CCC2(C)C` was tested, and the Relative activation [1] was 75%, the Relative activation [2] was 89% and the Relative activation [3] was 84%. It also gave a Relative activation [4] of 114%, a Relative activation [5] of 94% and a Relative activation [6] of 130%. For the same molecule, the Relative activation [7] was 30%, the Relative activation [8] was 94% and the Relative activation [9] was 102%. It also gave a Relative activation [10] of 150%, a Relative activation [11] of 20% and a Relative activation [12] of 110%.

Molecule `CCCCOc1cc2c(cc1C(=C1CC1)c1ccc(C(=O)O)cn1)C(C)(C)CCC2(C)C` has a pIC50 [13] of 8.00.

`CCCCOc1cc2c(cc1C(=C1CC1)c1ccc(C(=O)O)cc1)C(C)(C)CCC2(C)C` gave a pIC50 [13] of 6.57.

Work on `Cc1cc2c(cc1C(=C1CC1)c1ccc(C(=O)O)cc1)C(C)(C)CCC2(C)C` yielded a pIC50 [13] of 7.68.

With `CCCOc1cc2c(cc1C(=C1CC1)c1ccc(C(=O)O)cc1)C(C)(C)CCC2(C)C` the pIC50 [13] was 6.92.
